Assay results taken from ChEMBL document CHEMBL1125244, “4',5'-unsaturated 5'-halogenated nucleosides. Mechanism-based and competitive inhibitors of S-adenosyl-L-homocysteine hydrolase” (J Med Chem, 1991).
Values after ≈ are worked out from the molar mass of the structure shown. Blank lines part the entries; values can stand above or below the molecule they belong to.

Legend:
[1] = tested on: Moloney murine leukemia virus; test: Antiretroviral activity in the XC-plaque assay using Moloney leukemia virus (MoLV) as a model for human immunodeficiency virus (HIV).; format: functional, organism-based
Adenosylhomocysteinase [2] = target: T1, Adenosylhomocysteinase (Mus musculus, UniProt P50247); test: Activity determined in mouse liver S-adenosyl-L-homocysteine hydrolase and expressed as KI values.
Adenosylhomocysteinase [3] = target: T2, Adenosylhomocysteinase (Rattus norvegicus, UniProt P10760); test: (§1) Activity determined in rat liver S-adenosyl-L-homocysteine hydrolase and expressed as KI values.
T2 sequence (P10760 whole entry): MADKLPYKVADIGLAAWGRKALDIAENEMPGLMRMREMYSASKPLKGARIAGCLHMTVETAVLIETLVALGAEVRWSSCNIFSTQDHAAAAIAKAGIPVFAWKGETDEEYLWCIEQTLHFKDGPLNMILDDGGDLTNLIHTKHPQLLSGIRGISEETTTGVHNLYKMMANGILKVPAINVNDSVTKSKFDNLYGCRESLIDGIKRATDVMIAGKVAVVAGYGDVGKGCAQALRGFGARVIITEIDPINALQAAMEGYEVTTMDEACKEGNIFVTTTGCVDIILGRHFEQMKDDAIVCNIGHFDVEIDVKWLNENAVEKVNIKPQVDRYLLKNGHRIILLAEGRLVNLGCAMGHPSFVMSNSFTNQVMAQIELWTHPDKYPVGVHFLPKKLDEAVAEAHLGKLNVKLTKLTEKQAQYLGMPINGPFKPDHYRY

Adenosylhomocysteinase [4] = target: T2, Adenosylhomocysteinase; test: Activity determined in rat liver S-adenosyl-L-homocysteine hydrolase and expressed as Kinactivator values.
[5] = target: Adenosylhomocysteinase (Mus musculus) (UniProt P50247)
[6] = target: T3, Adenosylhomocysteinase (Rattus norvegicus) (UniProt P10760)
T3 sequence (whole entry): T2 sequence (P10760 whole entry)

Adenosylhomocysteinase [7] = target: T2, Adenosylhomocysteinase; test: Activity determined in rat liver S-Adenosyl-homocysteine hydrolase and expressed as KI values; NA= not applicable
Adenosylhomocysteinase [8] = target: T2, Adenosylhomocysteinase; test: Competitive inhibitory activity against rat liver S-Adenosyl-homocysteine hydrolase
Adenosylhomocysteinase [9] = target: T1, Adenosylhomocysteinase; test: Activity determined in mouse liver S-Adenosyl-homocysteine hydrolase and expressed as KI values; NA= not applicable
[10] = target: T3, Adenosylhomocysteinase (Rattus norvegicus); test: as §1
Adenosylhomocysteinase [11] = target: T2, Adenosylhomocysteinase; test: Time-dependent inhibitory activity against rat liver S-adenosyl-L-homocysteine hydrolase
Adenosylhomocysteinase [12] = target: T1, Adenosylhomocysteinase; test: Activity determined in mouse liver S-adenosyl-L-homocysteine hydrolase and expressed as KI values; NA= not applicable
Summary of the method: (§2)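 Partially purified mouse liver enzyme (38–55% ammonium sulfate fraction, stored at –70 °C), assayed in the synthetic direction. The mix held […] potassium phosphate, 2 mM 2-mercaptoethanol, 0.1 mM adenosine plus [³H]adenosine, 10 mM DL-homocysteine and 1.0 μM 2-deoxycoformycin, run 10–20 min at 37 °C. [³H]SAH was separated on Cellex-P and counted. Time-dependent inactivation constants came from the Kitz–Wilson method.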

Adenosylhomocysteinase [13] = target: T2, Adenosylhomocysteinase; test: Activity determined in rat liver S-adenosyl-L-homocysteine hydrolase and expressed as KI values; NA= not applicable
Adenosylhomocysteinase [14] = target: T2, Adenosylhomocysteinase; test: Activity determined in rat liver S-adenosyl-L-homocysteine hydrolase and expressed as Kinactivator values; NA= not applicable
Adenosylhomocysteinase [15] = target: T1, Adenosylhomocysteinase; test: Activity determined in mouse liver S-Adenosyl-L-homocysteine (SAH) Hydrolase and expressed as KI values; NA= not applicable; summary of the method: as §2
Adenosylhomocysteinase [16] = target: T2, Adenosylhomocysteinase; test: Activity determined in rat liver S-Adenosyl-L-homocysteine (SAH) Hydrolase and expressed as KI values; NA= not applicable

Adenosylhomocysteinase (Mus musculus), sequence (P50247 2-432 limits assumed): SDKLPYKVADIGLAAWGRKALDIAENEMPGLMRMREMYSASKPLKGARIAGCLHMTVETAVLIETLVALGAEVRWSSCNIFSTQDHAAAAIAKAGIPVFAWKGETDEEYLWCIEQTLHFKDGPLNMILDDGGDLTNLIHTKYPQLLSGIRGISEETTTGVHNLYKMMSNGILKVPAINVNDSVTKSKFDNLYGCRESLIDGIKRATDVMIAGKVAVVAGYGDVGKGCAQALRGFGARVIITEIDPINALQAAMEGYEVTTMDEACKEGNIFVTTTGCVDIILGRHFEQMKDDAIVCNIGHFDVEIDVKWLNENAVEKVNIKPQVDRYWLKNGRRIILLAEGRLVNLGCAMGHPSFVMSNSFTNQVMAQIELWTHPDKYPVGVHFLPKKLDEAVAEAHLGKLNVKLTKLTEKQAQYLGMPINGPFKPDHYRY
T1 sequence (P50247 whole entry): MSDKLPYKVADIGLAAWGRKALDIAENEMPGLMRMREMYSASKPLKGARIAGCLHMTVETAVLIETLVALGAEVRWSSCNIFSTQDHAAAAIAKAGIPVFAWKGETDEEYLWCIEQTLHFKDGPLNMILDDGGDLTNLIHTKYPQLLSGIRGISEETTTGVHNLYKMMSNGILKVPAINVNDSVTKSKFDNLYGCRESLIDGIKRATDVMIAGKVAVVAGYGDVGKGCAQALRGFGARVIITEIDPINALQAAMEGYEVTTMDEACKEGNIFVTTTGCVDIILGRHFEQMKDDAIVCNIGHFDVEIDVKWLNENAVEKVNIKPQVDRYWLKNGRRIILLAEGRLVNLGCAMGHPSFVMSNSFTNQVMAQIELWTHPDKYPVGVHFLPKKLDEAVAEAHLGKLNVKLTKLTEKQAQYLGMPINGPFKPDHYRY

Structure (SMILES): Nc1ncnc2c1ncn2[C@@H]1O/C(=C/F)[C@@H](O)[C@H]1O
IC50 [1]: 0.25 µg/mL (≈ 0.936 µM)
Ki (Adenosylhomocysteinase [2]): 1.04 µM
Ki (Adenosylhomocysteinase [3]): 2.4 µM
Ki (Adenosylhomocysteinase [4]): Not Active
K inact [5]: 0.23 min⁻¹
K inact [6]: 0.14 min⁻¹

Structure (SMILES): Nc1ncnc2c1ncn2[C@@H]1O/C(=C(/F)Cl)[C@@H](O)[C@H]1O
IC50 [1]: 0.1 µg/mL (≈ 0.331 µM)
Ki (Adenosylhomocysteinase [7]): Not Active
Ki (Adenosylhomocysteinase [8]): 1.5 µM
Ki (Adenosylhomocysteinase [9]): Not Active

Structure (SMILES): Nc1ncnc2c1ncn2C1O[C@H](C(F)F)[C@@H](O)[C@H]1O (stereo partly specified)
IC50 [1]: 0.8 µg/mL (≈ 2.79 µM)
Ki (Adenosylhomocysteinase [2]): 10 µM
K inact [10]: 0.04 min⁻¹
Ki (Adenosylhomocysteinase [4]; read-out: Ki): 9.7 µM
K inact [5]: 0.6 min⁻¹
Ki (Adenosylhomocysteinase [11]): 9.7 µM

Structure (SMILES): Nc1ncnc2c1ncn2[C@@H]1O/C(=C\Cl)[C@@H](O)[C@H]1O
IC50 [1]: 3.3 µg/mL (≈ 11.6 µM)
Ki (Adenosylhomocysteinase [12]): Not Active
Ki (Adenosylhomocysteinase [13]): Not Active
Ki (Adenosylhomocysteinase [14]): 1.6 µM

Structure (SMILES): Nc1ncnc2c1ncn2[C@@H]1O/C(=C(\F)Cl)[C@@H](O)[C@H]1O
IC50 [1]: 1.3 µg/mL (≈ 4.31 µM)
Ki (Adenosylhomocysteinase [12]): Not Active
Ki (Adenosylhomocysteinase [13]): Not Active
Ki (Adenosylhomocysteinase [14]): 3 µM

Structure (SMILES): Nc1ncnc2c1ncn2[C@@H]1O[C@H](CO)[C@@H](O)[C@@H]1O [VIDARABINE]
IC50 [1]: 1 µg/mL (≈ 3.74 µM)
Ki (Adenosylhomocysteinase [2]): 30 µM

The next lines start with the values.

IC50 [1]: 1.2 µg/mL (≈ 4.49 µM)
Ki (Adenosylhomocysteinase [7]): Not Active
Ki (Adenosylhomocysteinase [8]): 11 µM
Ki (Adenosylhomocysteinase [9]): Not Active
Structure (SMILES): Nc1ncnc2c1ncn2[C@@H]1O/C(=C\F)[C@@H](O)[C@@H]1O

IC50 [1]: 10 µg/mL (≈ 39.8 µM)
Ki (Adenosylhomocysteinase [12]): Not Active
Ki (Adenosylhomocysteinase [13]): Not Active
Ki (Adenosylhomocysteinase [14]): 150 µM
Structure (SMILES): Nc1ncnc2c1ncn2[C@H]1C[C@H](O)/C(=C/F)O1

Ki (Adenosylhomocysteinase [15]): Not Active
Ki (Adenosylhomocysteinase [16]): Not Active
Structure (SMILES): Nc1ncnc2c1ncn2[C@H]1C[C@H](O)/C(=C\F)O1

IC50 [1]: 4.4 µg/mL (≈ 16.5 µM)
Ki (Adenosylhomocysteinase [7]): Not Active
Ki (Adenosylhomocysteinase [8]): 3.2 µM
Ki (Adenosylhomocysteinase [9]): Not Active
Structure (SMILES): Nc1ncnc2c1ncn2[C@@H]1O/C(=C/F)[C@@H](O)[C@@H]1O

IC50 [1]: 0.05 µg/mL (≈ 0.187 µM)
Ki (Adenosylhomocysteinase [2]): 0.55 µM
Ki (Adenosylhomocysteinase [3]): 6.5 µM
Ki (Adenosylhomocysteinase [4]): Not Active
K inact [5]: 0.28 min⁻¹
K inact [6]: 0.8 min⁻¹
Structure (SMILES): Nc1ncnc2c1ncn2[C@@H]1O/C(=C\F)[C@@H](O)[C@H]1O
